Data reported in ChEMBL document CHEMBL1938300 (Bioorg Med Chem, 2011).
In brackets after ≈: the same amount, converted by molar mass.

Legend:
Rattus norvegicus [1] = test: AUC in Sprague-Dawley rat at 1 mg/kg, iv by HPLC; type: ADME, organism-based, Plasma; parameters: dose 1 mg/kg, route intravenous; details: in vivo
[2] = Solubility of the compound; type: physicochemical
[3] = Volume of distribution in Sprague-Dawley rat by HPLC; type: ADME, organism-based; details: in vivo
Procedure, shortened: (§1)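 Rat IV pharmacokinetics: male Sprague-Dawley, n=3, 1 mg/kg tail-vein dose in 3% DMSO/30% Solutol/67% PBS; plasma over 0.083–6 h quantified by HPLC-MS/MS; parameters estimated per rat by non-compartmental analysis.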

Rattus norvegicus [4] = test: AUC in Sprague-Dawley rat at 5 mg/kg, po by HPLC; type: ADME, organism-based, Plasma; parameters: dose 5 mg/kg, route oral; details: in vivo
[5] = Oral bioavailability Sprague-Dawley rat at 5 mg/kg by HPLC; type: ADME, organism-based; details: in vivo
Procedure, shortened: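 Male Sprague-Dawley rats (n=3/group) given 1 mg/kg IV (DMSO/Solutol/PBS) or, after overnight fast, 5 mg/kg oral gavage in PEG400; plasma by HPLC-MS/MS; F% = dose-normalised oral AUC0-∞ divided by IV AUC0-∞, times 100.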

[6] = Clearance in Sprague-Dawley rat by HPLC; type: ADME, organism-based; details: in vivo; procedure, shortened: as §1
[7] = Half life in Sprague-Dawley rat liver microsomes; type: ADME, Microsome
[8] = Solubility of the compound at pH 7.4; type: physicochemical; details: buffer

Row | Structure (SMILES) | AUC (Rattus norvegicus [1]) [ng·h/mL] | solubility [2] [µg/mL] | Vd [3] [L/kg] | AUC (Rattus norvegicus [4]) [ng·h/mL] | bioavailability [5] [%] | clearance [6] [mL/min/kg] | half-life [7] [min] | solubility [8] [µg/mL]
1 | CNC(=O)c1cccc(F)c1Nc1nc(Nc2ccc3c(c2)NC(=O)C(N)CC3(C)C)ncc1Cl (racemic) | 787 | > 120 | 4.6 | – | – | – | – | –
2 | CNC(=O)c1cccc(F)c1Nc1nc(Nc2ccc3c(c2)NC(=O)C(NC(=O)CN(C)C)CC3(C)C)ncc1Cl.O=C(O)C(F)(F)F (racemic) | 825 | – | 3 | 61 | 1 | 32 | – | –
3 | CNC(=O)c1cccc(F)c1Nc1nc(Nc2ccc3c(c2)NC(=O)C(NC(=O)C(F)(F)F)CC3(C)C)ncc1Cl.O=C(O)C(F)(F)F (racemic) | 1310 | 8 | 1.2 | 606 | 9 | 16 | – | –
4 | CNC(=O)c1cccc(F)c1Nc1nc(Nc2ccc3c(c2)NC(=O)C(NC(=O)OC)CC3(C)C)ncc1Cl.O=C(O)C(F)(F)F (racemic) | 1200 | – | 1 | 987 | 16 | 15 | – | –
5 | CNC(=O)c1cccc(F)c1Nc1nc(Nc2ccc3c(c2)NC(=O)[C@@H](NC(=O)N2CCCC2)CC3(C)C)ncc1Cl | 3190 | – | 0.6 | 5550 | 35 | 5 | – | –
6 | CCN1C(=O)CCC(C)(C)c2ccc(Nc3ncc(Cl)c(Nc4c(F)cccc4C(=O)NC)n3)cc21 | – | – | – | – | 0 | – | – | –
7 | CNC(=O)c1cccc(F)c1Nc1nc(Nc2ccc3c(c2)NC(=O)C(NC(=O)N2CCCC2)CC3(C)C)ncc1Cl.O=C(O)C(F)(F)F (racemic; form 1) | 3420 | – | 0.8 | 2630 | 15 | 6 | – | –
8 | CNC(=O)c1cccc(F)c1Nc1nc(Nc2ccc3c(c2)NC(=O)CCC3(C)C)ncc1Cl | 1060 | 21 (≈ 43.5 µM) | 0.5 | 46 | 1 | 16 | 15 | 21 (≈ 43.5 µM)
9 | CNC(=O)c1cccc(F)c1Nc1nc(Nc2ccc3c(c2)NC(=O)C(NC(=O)N2CCCC2)CC3(C)C)ncc1Cl (racemic; form 2) | 2330 | – | 0.8 | 4660 | 40 | 8 | – | –
10 | CNC(=O)c1cccc(F)c1Nc1nc(Nc2ccc3c(c2)NC(=O)C(NC(=O)COC)CC3(C)C)ncc1Cl.O=C(O)C(F)(F)F (racemic) | 846 | – | 1.3 | 497 | 12 | 20 | – | –
11 | CNC(=O)c1cccc(F)c1Nc1nc(Nc2ccc3c(c2)NC(=O)C(NC(C)=O)CC3(C)C)ncc1Cl.O=C(O)C(F)(F)F (racemic) | 654 | – | 2 | 48 | 2 | 33 | – | –
12 | CNC(=O)c1cccc(F)c1Nc1nc(Nc2ccc3c(c2)NC(=O)[C@H](NC(=O)N2CCCC2)CC3(C)C)ncc1Cl | 3460 | – | 0.6 | 5850 | 34 | 5 | 21 | 26 (≈ 43.7 µM)
